# PubChem BioAssay
# Calls of active or inactive are those of the source. Unless noted, no stated cut-off is given here; in the data, active means inhibition above about 30%; inactive means the rest.
# Columns and labels:
# [1] = reducers of endogenous Her2 protein level, primary screen, SKBR3 breast tumor cells, AlphaScreen, ATP viability (AID 461;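 active means Her2 level under about 52% in both replicate screens, with viability over 70% of control, limit read from the data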;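 on Her2 level: lower value means less Her2 protein in the cells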;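 on viability: percent of carrier control wells set as 100% viability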); conditions: 18-24 h, measured here: SKBR3 viability, ATP luminescence, at 10 µM
# [2] = target: Receptor tyrosine-protein kinase erbB-2 (Homo sapiens) (UniProt P04626); experiment: as above; conditions: 18-24 h, at 10 µM, stronger effect = lower value
# Sequence of Receptor tyrosine-protein kinase erbB-2 (Homo sapiens) (P04626 whole entry, looked up): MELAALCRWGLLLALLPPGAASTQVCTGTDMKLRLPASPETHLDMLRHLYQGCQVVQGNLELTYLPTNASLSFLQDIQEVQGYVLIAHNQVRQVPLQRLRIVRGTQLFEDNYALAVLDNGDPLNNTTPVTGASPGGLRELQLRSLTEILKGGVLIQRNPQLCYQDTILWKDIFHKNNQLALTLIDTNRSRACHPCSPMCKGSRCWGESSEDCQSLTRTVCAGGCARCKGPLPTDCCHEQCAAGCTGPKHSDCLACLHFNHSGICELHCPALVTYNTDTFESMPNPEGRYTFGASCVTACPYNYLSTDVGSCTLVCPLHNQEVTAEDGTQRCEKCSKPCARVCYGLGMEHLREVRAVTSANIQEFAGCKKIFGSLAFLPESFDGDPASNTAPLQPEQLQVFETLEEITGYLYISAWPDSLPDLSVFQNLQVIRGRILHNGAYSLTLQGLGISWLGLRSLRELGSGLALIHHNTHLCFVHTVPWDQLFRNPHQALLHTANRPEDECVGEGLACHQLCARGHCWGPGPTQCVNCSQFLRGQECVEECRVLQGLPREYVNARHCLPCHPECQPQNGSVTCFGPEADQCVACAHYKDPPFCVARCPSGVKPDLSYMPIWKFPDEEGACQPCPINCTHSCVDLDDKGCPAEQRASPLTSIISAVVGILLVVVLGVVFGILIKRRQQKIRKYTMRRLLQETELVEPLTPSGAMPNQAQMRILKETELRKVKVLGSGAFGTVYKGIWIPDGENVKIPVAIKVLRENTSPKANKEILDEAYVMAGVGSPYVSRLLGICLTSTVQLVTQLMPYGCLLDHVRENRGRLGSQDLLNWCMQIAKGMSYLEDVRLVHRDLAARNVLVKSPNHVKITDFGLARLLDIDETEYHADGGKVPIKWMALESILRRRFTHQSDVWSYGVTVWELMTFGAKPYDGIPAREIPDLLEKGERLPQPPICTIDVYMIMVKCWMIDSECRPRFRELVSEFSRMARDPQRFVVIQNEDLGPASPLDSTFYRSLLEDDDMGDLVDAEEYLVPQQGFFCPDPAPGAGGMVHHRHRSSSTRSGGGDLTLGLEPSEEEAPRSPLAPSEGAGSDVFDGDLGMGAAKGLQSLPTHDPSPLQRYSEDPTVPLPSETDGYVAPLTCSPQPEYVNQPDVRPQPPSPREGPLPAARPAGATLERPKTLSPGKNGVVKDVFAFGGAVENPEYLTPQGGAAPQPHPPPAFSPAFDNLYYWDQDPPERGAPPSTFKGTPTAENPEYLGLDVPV
# [3] = SK-BR-3 cell growth inhibitors, pilot screen, 24 h, human (AID 572;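 active means viability at or below 10% of carrier control in both of two separate runs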;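 further: compound exposure lasted between 18 and 24 h rather than exactly 24 h; 100% = carrier-treated control wells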); conditions: SK-BR-3 viability, CellTiter-Glo luminescence, at 10 µM, stronger effect = lower value
# [4] = HUVEC growth inhibition – cell-based, human, primary screen (AID 575;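 active means viability at or below 30% in both replicate assays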;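 further: 100% = median of untreated cell wells with 0.1% DMSO on each plate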); conditions: HUVEC proliferation, CellTiter-Glo luminescence, 72 h; at 10 µM; stronger effect = lower value
# Procedure, shortened: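 Material: primary human umbilical vein endothelial cells / Schedule: 72 h exposure, 37 °C, 5% CO2, 30 min RT equilibration / Signal: ATP-based CellTiter-Glo luminescent read / Read-out basis: percent of median DMSO-control luminescence / Control set: 32 DMSO-only cell-control wells (high), 32 MePR drug-control wells (low) per plate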
# [5] = growth inhibitors of H69AR lung tumor, primary screen, human, duplicate replicates (AID 580;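 active means viability at or under a set limit in both replicates, limit being median viability minus 3 SD, cut at about 48% in these data, passing the limit was not always enough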;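 further: 100% = mean luminescence of untreated wells and 0% = no signal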); conditions: H69AR lung tumor cells viability, ATP luminescence, 72 h; at 10 µM; stronger effect = lower value
# [6] = reversal of MRP1-mediated doxorubicin resistance, pilot screen, H69AR cells, doxorubicin co-treatment (AID 601;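 active means viability loss from added drug above about 55%, and viability with drug at most 40%, in both replicates, limit read from the data, passing the limit was not always enough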); conditions: CellTiter-Glo, 72 h, at 10 µM; for differential viability (reversal): stronger effect = higher value
# [7] = 384-well plate pilot, post-Golgi transport modulator project, inhibition of yeast transport mutant growth (AID 636; in the data active means inhibition above about 31%); conditions: absorbance 615 nm, about 18 h, stronger effect = higher value
# [8] = growth suppression of yeast trafficking mutant, preliminary HTS, modulators of trafficking downstream of Golgi apparatus project, 1536-format plate, OD 615 nm (AID 637); conditions: yeast transport mutant growth, absorbance 615 nm, 18 h; stronger effect = higher value
# [9] = H69AR cells + 2 uM doxorubicin, measured here: viability with 2 uM doxorubicin, stronger effect = lower value
# [10] = H69AR cells, compound alone cytotoxicity
Structure (SMILES),viability [1] [%],Her2 level [2],viability [3],viability [4],viability [5],differential viability (reversal) ([6]; H69AR cells + 2 uM doxorubicin),"viability [6, 9] [%]","viability [6, 10] [%]",inhibition [7],inhibition [8]
O=S(=O)(c1cccc2nsnc12)N1CCN(c2ncccn2)CC1,87,96% (inactive),87% (inactive),105% (inactive),86.9% (inactive),-7.98% (inactive),94.9,86.9,-7.16% (inactive),3.61% (inactive)
CCC(C(=O)NC1CCCC1)N(Cc1ccco1)C(=O)Cn1nnc(-c2ccc(C)cc2)n1 (stereo not given),97.5,97% (inactive),97.5% (inactive),106% (inactive),92.3% (inactive),-1.87% (inactive),94.2,92.3,-3.33% (inactive),-3.44% (inactive)
CN(C(=O)c1cc2sccc2n1C)C1CCCCC1,91,106% (inactive),91% (inactive),87.7% (inactive),100% (inactive),14.7% (inactive),85.7,100,-7.3% (inactive),-2.13% (inactive)
CC1Cc2nc(SCC(=O)Nc3ccccc3F)n(C)c(=O)c2S1 (stereo not given),104,89.5% (inactive),104% (inactive),92.4% (inactive),93.5% (inactive),-0.345% (inactive),93.8,93.5,-7.95% (inactive),4.29% (inactive)
N#CC1=C(N)Oc2n[nH]c(-c3ccncc3)c2C1c1ccsc1 (stereo not given),88,95% (inactive),88% (inactive),113% (inactive),87.7% (inactive),-6.48% (inactive),94.2,87.7,0.53% (inactive),-4% (inactive)
O=c1c2nnn(Cc3ccc(Cl)cc3)c2ncn1Cc1ccc(F)cc1,124,89.5% (inactive),124% (inactive),65.6% (inactive),94.6% (inactive),7.53% (inactive),87.1,94.6,-9.86% (inactive),1.75% (inactive)
Cc1cc(NC(c2cccnc2)c2c(C)[nH]c3ccccc23)no1 (stereo not given),97,76% (inactive),97% (inactive),85.1% (inactive),89% (inactive),-8.09% (inactive),97,89,-5.6% (inactive),3.61% (inactive)
Clc1ccccc1OCc1nn2c(-c3ccncc3)nnc2s1,114,75.5% (inactive),114% (inactive),78.6% (inactive),98.2% (inactive),5.55% (inactive),92.7,98.2,-5.95% (inactive),2.67% (inactive)
CC1CCN(S(=O)(=O)c2ccc3[nH]c(=O)cc(C(=O)O)c3c2)CC1,98,114% (inactive),98% (inactive),106% (inactive),105% (inactive),17.1% (inactive),88.3,105,-4.16% (inactive),-4.1% (inactive)
COc1ccccc1N(CC(=O)NCc1ccccc1)S(C)(=O)=O,103,92.5% (inactive),103% (inactive),106% (inactive),97% (inactive),3.07% (inactive),93.9,97,-9.19% (inactive),-7.33% (inactive)
COc1ccc(CCn2c(=N)c(C#N)cc3c(=O)n4ccccc4nc32)cc1,95,84.5% (inactive),95% (inactive),79.7% (inactive),65.2% (inactive),2.31% (inactive),62.9,65.2,-8.78% (inactive),5.17% (inactive)
CCOc1ccc(NCCC(=O)c2ccc3c(c2)OCO3)cc1,90,84.5% (inactive),90% (inactive),75.7% (inactive),66.1% (inactive),-13.5% (inactive),79.6,66.1,-6.71% (inactive),-5.5% (inactive)
CCSc1nc2ccccc2n1CC(N)=O,102,81% (inactive),102% (inactive),96.5% (inactive),88.8% (inactive),6.57% (inactive),82.2,88.8,-9.04% (inactive),1.9% (inactive)
CC(C)c1nnc(NC(=O)c2cnccn2)s1,87.5,88.5% (inactive),87.5% (inactive),104% (inactive),92.2% (inactive),-0.1% (inactive),92.3,92.2,-3.65% (inactive),-2.46% (inactive)
